Laboratory results published in ChEMBL document CHEMBL1121371, “Antihypertensive 5,6-diarylpyridazin-3-ones” (1980).
“And” between values parts separate entries of the source, which are not always exact repeats. Equal values may be shown once.

Legend:
Rattus norvegicus [1] = test: Antihypertensive activity in spontaneously hypertensive rats was measured as average blood pressure at 100 mg/kg, p.o. before predose; type: functional; settings: route oral
How it was run: (§1)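 Spontaneously hypertensive rats aged 12 to 16 weeks, in groups of five with systolic pressure of 170 mmHg or more. Oral dosing as a solution or suspension in 0.25% methylcellulose, 5 mL/kg, with a vehicle control group. Tail-cuff systolic pressure was read predose and 4 and 24 h after each of two doses. Values were compared with predose by Student's t test.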

Rattus norvegicus [2] = test: Antihypertensive activity in spontaneously hypertensive rats was measured as average blood pressure at 100 mg/kg, p.o. after 4 hours of postdose-2; type: functional; settings: route oral; how it was run: as §1
Rattus norvegicus [3] = test: Antihypertensive activity in spontaneously hypertensive rats was measured as average blood pressure at 100 mg/kg, p.o. after 4 hours of postdose-1.; type: functional; settings: route oral; how it was run: as §1
Rattus norvegicus [4] = test: Antihypertensive activity in spontaneously hypertensive rats was measured as average blood pressure at 100 mg/kg, p.o. after 24 hours of postdose-1.; type: functional; settings: route oral; how it was run: as §1
Rattus norvegicus [5] = test: Antihypertensive activity in spontaneously hypertensive rats was measured as average blood pressure at 100 mg/kg, po after 24 hours of postdose-2; type: functional; how it was run: as §1
Rattus norvegicus [6] = test: Antihypertensive activity in spontaneously hypertensive rats was measured as average blood pressure at 100 mg/kg, p.o. after 4 hours of postdose-1; type: functional; settings: route oral; how it was run: as §1
Rattus norvegicus [7] = test: Antihypertensive activity in spontaneously hypertensive rats was measured as increase in heart rate at 100 mg/kg peroral dose; (+)=Increased heart rate; type: functional, organism-based; parameters: dose 100 mg/kg
Rattus norvegicus [8] = test: Antihypertensive activity in spontaneously hypertensive rats was measured as average blood pressure at 30 mg/kg, p.o. after 24 hours of postdose-2; type: functional; settings: route oral; how it was run: as §1
Rattus norvegicus [9] = test: Antihypertensive activity in spontaneously hypertensive rats was measured as average blood pressure at 30 mg/kg, p.o. before predose; type: functional; settings: route oral; how it was run: as §1
Rattus norvegicus [10] = test: Antihypertensive activity in spontaneously hypertensive rats was measured as average blood pressure at 30 mg/kg, p.o. after 24 hours of postdose-1; type: functional; settings: route oral; how it was run: as §1
Rattus norvegicus [11] = test: Antihypertensive activity in spontaneously hypertensive rats was measured as average blood pressure at 30 mg/kg, po after 4 hours of postdose-1.; type: functional; how it was run: as §1
Rattus norvegicus [12] = test: Antihypertensive activity in spontaneously hypertensive rats was measured as average blood pressure at 30 mg/kg, p.o. after 4 hours of postdose-2; type: functional; settings: route oral; how it was run: as §1
Rattus norvegicus [13] = test: Antihypertensive activity in spontaneously hypertensive rats was measured as average blood pressure at 50 mg/kg, p.o. after 24 hours of postdose-1; type: functional; settings: route oral; how it was run: as §1
Rattus norvegicus [14] = test: Antihypertensive activity in spontaneously hypertensive rats was measured as average blood pressure at 10 mg/kg, p.o. after 24 hours of postdose-1; type: functional; settings: route oral; how it was run: as §1
Rattus norvegicus [15] = test: Antihypertensive activity in spontaneously hypertensive rats was measured as average blood pressure at 25 mg/kg, p.o. after 4 hours of postdose-2; type: functional; settings: route oral; how it was run: as §1
Rattus norvegicus [16] = test: Antihypertensive activity in spontaneously hypertensive rats was measured as average blood pressure at 50 mg/kg, p.o. after 4 hours of postdose-1; type: functional; settings: route oral; how it was run: as §1
Rattus norvegicus [17] = test: Antihypertensive activity in spontaneously hypertensive rats was measured as average blood pressure at 10 mg/kg, p.o. before predose; type: functional; settings: route oral; how it was run: as §1
Rattus norvegicus [18] = test: Antihypertensive activity in spontaneously hypertensive rats was measured as average blood pressure at 25 mg/kg, p.o. before predose; type: functional; settings: route oral; how it was run: as §1
Rattus norvegicus [19] = test: Antihypertensive activity in spontaneously hypertensive rats was measured as average blood pressure at 50 mg/kg, p.o. before predose; type: functional; settings: route oral; how it was run: as §1
Rattus norvegicus [20] = test: Antihypertensive activity in spontaneously hypertensive rats was measured as average blood pressure at 50 mg/kg, p.o. after 24 hours of postdose-2; type: functional; settings: route oral; how it was run: as §1
Rattus norvegicus [21] = test: Antihypertensive activity in spontaneously hypertensive rats was measured as average blood pressure at 25 mg/kg, p.o. after 24 hours of postdose-1; type: functional; settings: route oral; how it was run: as §1
Rattus norvegicus [22] = test: Antihypertensive activity in spontaneously hypertensive rats was measured as average blood pressure at 10 mg/kg, p.o. after 24 hours of postdose-2; type: functional; settings: route oral; how it was run: as §1
Rattus norvegicus [23] = test: Antihypertensive activity in spontaneously hypertensive rats was measured as average blood pressure at 25 mg/kg, po after 4 hours of postdose-1; type: functional; how it was run: as §1
Rattus norvegicus [24] = test: Antihypertensive activity in spontaneously hypertensive rats was measured as average blood pressure at 10 mg/kg, p.o. after 4 hours of postdose-2; type: functional; settings: route oral; how it was run: as §1
Rattus norvegicus [25] = test: Antihypertensive activity in spontaneously hypertensive rats was measured as average blood pressure at 50 mg/kg, p.o. after 4 hours of postdose-2; type: functional; settings: route oral; how it was run: as §1
Rattus norvegicus [26] = test: Antihypertensive activity in spontaneously hypertensive rats was measured as average blood pressure at 25 mg/kg, p.o. after 24 hours of postdose-2; type: functional; settings: route oral; how it was run: as §1
Rattus norvegicus [27] = test: Antihypertensive activity in spontaneously hypertensive rats was measured as average blood pressure at 10 mg/kg, p.o. after 4 hours of postdose-1.; type: functional; settings: route oral; how it was run: as §1
Rattus norvegicus [28] = test: Antihypertensive activity in spontaneously hypertensive rats was measured as increase in heart rate at 100 mg/kg peroral dose; (+)=increased heart rate; type: functional, organism-based; parameters: dose 100 mg/kg

Row | Structure (SMILES) | BP (Rattus norvegicus [1]) [mmHg] | BP (Rattus norvegicus [2]) [mmHg] | BP (Rattus norvegicus [3]) [mmHg] | BP (Rattus norvegicus [4]) [mmHg] | BP (Rattus norvegicus [5]) [mmHg] | BP (Rattus norvegicus [6]) [mmHg] | further results
1 | CC(=O)c1c(-c2ccc(Cl)cc2)c(-c2ccc(Cl)cc2)nn(CCN2CCCCC2)c1=O | 192 | 165 | 180 | 163 | 176 | – | –
2 | C[C@](N)(Cc1ccc(O)c(O)c1)C(=O)O [METHYLDOPA] | 178 | 155 | – | 174 | 166 | 161 | –
3 | CC(=O)c1c(-c2ccc(Cl)cc2)c(-c2ccc(Cl)cc2)nn(C(C)CO)c1=O (stereo not drawn) | 212 | 191 | – | 174 | 201 | 186 | –
4 | CCOC(=O)N1CCN(CCn2nc(-c3ccc(Cl)cc3)c(-c3ccc(Cl)cc3)c(C(C)=O)c2=O)CC1 | 200 | 151 | 186 | 182 | 183 | – | –
5 | CN(C)c1ccc(-c2c(-c3ccc(Cl)cc3)c(-c3ccc(Cl)cc3)nn(CCO)c2=O)cc1.Cl | 223 | 188 | – | 199 | 208 | 184 | Heart rate (Rattus norvegicus [7]): Increased heart rate
6 | COCCn1nc(-c2ccc(Cl)cc2)c(-c2ccc(Cl)cc2)c(C(C)=O)c1=O | 186 | 144 | – | 148 | 158 | 142 | –
7 | N#Cc1c(-c2ccc(Cl)cc2)c(-c2ccc(Cl)cc2)nn(CCCC(=O)O)c1=O | 215 | 175 | 202 | 204 | 180 | – | –
8 | CC(=O)c1c(-c2ccc(F)cc2)c(-c2ccc(F)cc2)nn(CCO)c1=O | 186 | 166 | – | 160 | 180 | 138 | –
9 | CC(=O)c1c(-c2ccc(Cl)cc2)c(-c2ccc(Cl)cc2)nn(CCNC(C)C)c1=O | 216 | 143 | 211 | 181 | 176 | – | –
10 | CC(=O)c1c(-c2ccc(Cl)cc2)c(-c2ccc(Cl)cc2)nn(CCN(C)C)c1=O [listing 1 of 2 here] | 201 | 155 | 182 | 179 | 144 | – | BP (Rattus norvegicus [8]): 193 mmHg; BP (Rattus norvegicus [9]): 199 mmHg; BP (Rattus norvegicus [10]): 164 mmHg; BP (Rattus norvegicus [11]): 182 mmHg; BP (Rattus norvegicus [12]): 167 mmHg
11 | CCOC(=O)CCCn1nc(-c2ccc(Cl)cc2)c(-c2ccc(Cl)cc2)c(C(C)=O)c1=O | 196 | 188 | 192 | 174 | 181 | – | –
12 | N#Cc1c(-c2ccc(Cl)cc2)c(-c2ccc(Cl)cc2)nn(CCO)c1=O | 200 | 145 | – | 158 | 152 | 157 | BP (Rattus norvegicus [13]): 171 mmHg; BP (Rattus norvegicus [14]): 184 mmHg; BP (Rattus norvegicus [15]): 157 mmHg; BP (Rattus norvegicus [16]): 165 mmHg; BP (Rattus norvegicus [17]): 194 mmHg; BP (Rattus norvegicus [18]): 208 mmHg; BP (Rattus norvegicus [19]): 200 mmHg; BP (Rattus norvegicus [20]): 168 mmHg; BP (Rattus norvegicus [21]): 178 mmHg; BP (Rattus norvegicus [22]): 180 mmHg; BP (Rattus norvegicus [23]): 168 mmHg; BP (Rattus norvegicus [24]): 178 mmHg; BP (Rattus norvegicus [25]): 156 mmHg; BP (Rattus norvegicus [26]): 180 mmHg; BP (Rattus norvegicus [27]): 181 mmHg
13 | CC(=O)c1c(-c2ccc(Cl)cc2)c(-c2ccc(Cl)cc2)nn(CCN(C)C)c1=O.Cl | 205 | 160 | 200 | 170 | 184 | – | –
14 | N=C(N)NCCN1CCCCCCC1 [GUANETHIDINE] | – | – | – | – | – | – | BP (Rattus norvegicus [13]): 166 mmHg; BP (Rattus norvegicus [15]): 163 mmHg; BP (Rattus norvegicus [16]): 154 mmHg; BP (Rattus norvegicus [18]): 194 mmHg; BP (Rattus norvegicus [19]): 187 mmHg; BP (Rattus norvegicus [20]): 146 mmHg; BP (Rattus norvegicus [21]): 181 mmHg; BP (Rattus norvegicus [23]): 163 mmHg; BP (Rattus norvegicus [25]): 138 mmHg; BP (Rattus norvegicus [26]): 183 mmHg
15 | CC(C)NCCn1nc(-c2ccc(Cl)cc2)c(-c2ccc(Cl)cc2)c(C#N)c1=O.Cl | 220 | 209 | 218 | 206 | 173 | – | –
16 | CC(=O)NCCn1nc(-c2ccc(Cl)cc2)c(-c2ccc(Cl)cc2)c(C(C)=O)c1=O | 220 | 136 | – | 146 | 145 | 149 | –
17 | CC(=O)c1c(-c2ccc(Cl)cc2)c(-c2ccc(Cl)cc2)nn(CCN=C(C)C)c1=O | 209 | 134 | 203 | 158 | 164 | – | BP (Rattus norvegicus [14]): 208 mmHg; BP (Rattus norvegicus [8]): 198 mmHg; BP (Rattus norvegicus [17]): 210 mmHg; BP (Rattus norvegicus [9]): 211 mmHg; BP (Rattus norvegicus [10]): 196 mmHg; BP (Rattus norvegicus [11]): 201 mmHg; BP (Rattus norvegicus [22]): 209 mmHg; BP (Rattus norvegicus [24]): 205 mmHg; BP (Rattus norvegicus [12]): 190 mmHg; BP (Rattus norvegicus [27]): 214 mmHg
18 | CC(=O)c1c(-c2ccc(Cl)cc2)c(-c2ccc(Cl)cc2)nn(CCN2CCOCC2)c1=O | – | – | 230 | – | – | 140 | BP (Rattus norvegicus [1]; 100 mg/kg): 239 mmHg and 201 mmHg; BP (Rattus norvegicus [2]; 100 mg/kg): 199 mmHg and 146 mmHg; BP (Rattus norvegicus [4]; 100 mg/kg): 201 mmHg and 161 mmHg; BP (Rattus norvegicus [5]; 100 mg/kg): 222 mmHg and 177 mmHg
19 | CC(=O)c1c(-c2ccc(Cl)cc2)c(-c2ccc(Cl)cc2)nn(CCN(C)C)c1=O [listing 2 of 2 here] | – | – | – | – | – | – | Heart rate (Rattus norvegicus [28]): increased heart rate
